Source: ChEMBL document CHEMBL1142446, “Discovery of 3-acetyl-4-hydroxy-2-pyranone derivatives and their difluoridoborate complexes as a novel class of HIV-1 integrase inhibitors” (Bioorg Med Chem, 2008)
pIC50: −log10 of the molar value. The source made the active and inactive calls. The calls are words filed in the database; no cut-off is given here.

Assays:
[1] = target: T1, Human immunodeficiency virus type 1 integrase (Human immunodeficiency virus 1, UniProt Q7ZJM1); assay: Inhibition of wild-type HIV1 integrase 3'-end processing activity
T1 sequence (Q7ZJM1 whole entry): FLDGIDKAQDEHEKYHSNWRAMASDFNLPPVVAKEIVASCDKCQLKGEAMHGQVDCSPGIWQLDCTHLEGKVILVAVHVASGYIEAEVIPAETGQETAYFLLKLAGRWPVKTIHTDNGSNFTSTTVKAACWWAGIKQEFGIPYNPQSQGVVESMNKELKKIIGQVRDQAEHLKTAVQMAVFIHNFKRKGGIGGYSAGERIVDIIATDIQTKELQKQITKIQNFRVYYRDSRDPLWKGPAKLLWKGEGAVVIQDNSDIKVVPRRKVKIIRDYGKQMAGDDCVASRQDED
Outline: (§1)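 Recombinant wild-type HIV-1 integrase (200 nM final) preincubated with inhibitor for 30 min at 30 °C in 25 mM MOPS pH 7.2 with 50 mM NaCl, 7.5 mM MnCl2, 10% DMSO, BSA and thiols. Then 20 nM 5′-³²P-labeled 21-mer duplex substrate (21top/21bot) was added for 1 h. Quenched in formamide dye and resolved on denaturing 20% polyacrylamide–urea gel. Selectivity index = IC50(3′-processing)/IC50(strand transfer).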

[2] = Cytotoxicity against human HCT 116 cells after 72 hrs by MTT assay; format: cell-based; conditions: hct-116, 72 h
Outline: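 HCT-116 monolayers were seeded at 8 × 10³ cells/well and attached overnight. Compounds in RPMI-1640 with 10% […] were added at a single final concentration of 10 and exposed for 72 h. MTT was then added for 4 h, crystals were dissolved in DMSO, and absorbance was read at 570 nm against blanks.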

[3] = target: T1, Human immunodeficiency virus type 1 integrase; assay: Inhibition of wild-type HIV1 integrase strand transfer activity; outline: as §1
[4] = target: Human immunodeficiency virus type 1 integrase (Human immunodeficiency virus 1) (UniProt Q7ZJM1); assay: Selectivity index, ratio of IC50 for wild-type HIV1 integrase 3'-end processing activity to IC50 for wild-type HIV1 integrase strand transfer activity; outline: as §1
Sequence of Human immunodeficiency virus type 1 integrase (Human immunodeficiency virus 1) (Q7ZJM1 as listed by the source): as the sequence (Q7ZJM1 whole entry) above

HCT-116 (Homo sapiens) = assay: Cytotoxicity against human HCT 116 cells by MTT assay

Row | SMILES | pIC50 [1] | Activity [2] [µM] | pIC50 [3] | Ratio IC50 [4] | Activity (HCT-116 (Homo sapiens))
1 | Cc1cc(O)c(C(=O)/C=C/C=C2/N(C)c3ccccc3C2(C)C)c(=O)o1 | < 4.00 | > 10 | < 4.00 |  | 
2 | Cc1cc2c(c(=O)o1)C(/C=C/C=C/c1ccc(N(C)C)cc1)=[O+][B-](F)(F)O2 | < 4.00 | > 10 | 4.00 |  | 
3 | CN(C)c1ccc(/C=C/C2=[O+][B-](F)(F)Oc3cc(/C=C/c4ccc(N(C)C)cc4)oc(=O)c32)cc1 | < 4.00 | > 10 | < 4.00 |  | 
4 | CN(C)c1ccc(/C=C/C(=O)c2c(O)cc(/C=C/c3ccc(N(C)C)cc3)oc2=O)cc1 | < 4.00 | > 10 | < 4.00 |  | 
5 | Cc1cc2c(c(=O)o1)C(/C=C/c1ccc(F)cc1)=[O+][B-](F)(F)O2 | 5.05 | > 10 | 4.80 | 0.6 | 
6 | Cc1cc2c(c(=O)o1)C(/C=C/C=C1/N(C)c3ccccc3C1(C)C)=[O+][B-](F)(F)O2 | < 4.00 | > 10 | < 4.00 |  | 
7 | Cc1cc(O)c(C(=O)/C=C/c2ccc(N(C)C)s2)c(=O)o1 | 4.72 | > 10 | 4.96 | 1.8 | 
8 | Cc1cc(O)c(C(=O)/C=C/C=C/c2ccc(N(C)C)cc2)c(=O)o1 | < 4.00 | > 10 | < 4.00 |  | 
9 | COc1ccc(/C=C/C2=[O+][B-](F)(F)Oc3cc(/C=C/c4ccc(N(C)C)cc4)oc(=O)c32)cc1 | < 4.00 | > 10 | < 4.00 |  | 
10 | Cc1cc2c(c(=O)o1)C(/C=C/c1ccc(Br)s1)=[O+][B-](F)(F)O2 | 5.05 | > 10 | 5.52 | 3.2 | inactive
11 | COc1ccc(/C=C/C=C/C2=[O+][B-](F)(F)Oc3cc(C)oc(=O)c32)cc1 | 4.96 | > 10 | 5.40 | 2.5 | inactive
12 | CC[NH+](CC)CC.Cc1cc2c(c(=O)o1)C(/C=C/C=C1\O[B-](F)(F)Oc3cc(C)oc(=O)c31)=[O+][B-](F)(F)O2 | 4.89 | > 10 | 5.15 | 1.9 | inactive
13 | Cc1cc(O)c(C(=O)/C=C/c2ccc(F)cc2)c(=O)o1 | 4.19 | > 10 | < 4.00 | < 0.7 | 
14 | COc1ccc(/C=C/C=C/C(=O)c2c(O)cc(C)oc2=O)cc1 | < 4.00 | > 10 | 4.41 | > 2.6 | 
15 | Cc1cc2c(c(=O)o1)C(/C=C/c1ccc(Br)cc1)=[O+][B-](F)(F)O2 | 4.92 | > 10 | 5.40 | 3.3 | inactive
16 | Cc1cc2c(c(=O)o1)C(/C=C/c1ccc(N(C)C)cc1)=[O+][B-](F)(F)O2 | < 4.00 | > 10 | 4.25 | > 1.8 | 
17 | Cc1cc2c(c(=O)o1)C(/C=C/c1ccc(N(C)C)s1)=[O+][B-](F)(F)O2 | < 4.00 | > 10 | < 4.00 |  | 
18 | COc1ccc(Br)cc1/C=C/C1=[O+][B-](F)(F)Oc2cc(/C=C/c3ccc(N(C)C)cc3)oc(=O)c21 | < 4.00 | > 10 | < 4.00 |  | 
19 | Cc1cc(O)c(C(=O)/C=C/c2ccc(Br)cc2)c(=O)o1 | < 4.00 | > 10 | < 4.00 |  | 
20 | COc1ccc(Br)cc1/C=C/C(=O)c1c(O)cc(/C=C/c2ccc(N(C)C)cc2)oc1=O | < 4.00 | > 10 | 4.00 |  | 
21 | COc1ccc(/C=C/C(=O)c2c(O)cc(/C=C/c3ccc(N(C)C)cc3)oc2=O)cc1 | < 4.00 | > 10 | < 4.00 |  | 
22 | Cc1cc(O)c(C(=O)/C=C/c2ccc(Br)s2)c(=O)o1 | 4.19 | > 10 | 4.64 | 2.8 | 
